Bioassay records as filed in PubChem BioAssay.
CAL PDZ FP-1: untagged CAL PDZ binding inhibitors, primary screen, biochemical, fluorescence polarization, HTS | Golgi-associated PDZ and coiled-coil motif-containing protein (Homo sapiens), Q9HD26 | purified CAL PDZ, TMR-peptide fluorescence polarization, 1 h | inhibition, % at 24.9 µM | 300,000 compounds, 0.92% hits | AID 602252, 2012;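 active = mean inhibition of at least 30% with at least half of replicates also reaching 30%; inconclusive = no clear call, values can overlap the other calls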;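 note: 0% = DMSO neutral control and 100% = excess unlabeled competitor peptide PRC23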
miR-122 sensor: miR-122 Renilla sensor signal increase in Huh7, primary screen, miR-122 inhibitor project, cell-based, single point, plate reader | AID 602342, 2012 | Huh7 miR-122 Renilla luciferase sensor, 48 h; neutral wells = 0, positive control = 100 | 340,000 compounds, 0.3% hits | activation (reporter increase), % at 12.5 µM;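 active = mean replicate activation score at least 90 and every replicate individually at or above 90; inconclusive = only one of the two criteria met; inactive = neither criterion met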;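 note: higher luciferase means less miR-122 activity so hits act as miR-122 inhibitors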
ARNT TACC3 PPI: disruptors of ARNT/TACC3 protein interaction, primary screen, biochemical, AlphaScreen, single concentration; Transforming acidic coiled-coil-containing protein 3 (Homo sapiens), Q9Y6A5; AlphaScreen His-ARNT PAS-B/GST-TACC3 binding, luminescence; TACC3 fragment carries E629A point mutation; inhibition, % at 9.99 µM; 390,000 compounds, 0.66% hits;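 active = mean inhibition of replicates at least 50% and at least half of replicates each reaching 50%; inconclusive = half or more replicates reach 50% but mean below 50%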;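 note: 0% = complete ARNT plus TACC3 wells and 100% = ARNT alone without TACC3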
SR-BI HDL uptake: inhibitors of SR-BI mediated HDL lipid uptake, primary screen, ldlA[mSR-BI] cells, fluorescence, single point. Scavenger receptor class B member 1 (Mus musculus), Q61009. ldlA[mSR-BI] CHO cells, DiI-HDL uptake fluorescence, 3 h. inhibition, % at 12.5 µM. 320,000 compounds, 0.96% hits. AID 488896, 2010;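 active = mean replicate inhibition of at least 70% and a set share of replicates each scoring 70 or more; inconclusive = meets just one of the two criteria; inactive = fails both criteria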;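 note: 0% = median of neutral control wells and 100% = median of positive control wells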
Target sequence (Q61009 whole entry, looked up): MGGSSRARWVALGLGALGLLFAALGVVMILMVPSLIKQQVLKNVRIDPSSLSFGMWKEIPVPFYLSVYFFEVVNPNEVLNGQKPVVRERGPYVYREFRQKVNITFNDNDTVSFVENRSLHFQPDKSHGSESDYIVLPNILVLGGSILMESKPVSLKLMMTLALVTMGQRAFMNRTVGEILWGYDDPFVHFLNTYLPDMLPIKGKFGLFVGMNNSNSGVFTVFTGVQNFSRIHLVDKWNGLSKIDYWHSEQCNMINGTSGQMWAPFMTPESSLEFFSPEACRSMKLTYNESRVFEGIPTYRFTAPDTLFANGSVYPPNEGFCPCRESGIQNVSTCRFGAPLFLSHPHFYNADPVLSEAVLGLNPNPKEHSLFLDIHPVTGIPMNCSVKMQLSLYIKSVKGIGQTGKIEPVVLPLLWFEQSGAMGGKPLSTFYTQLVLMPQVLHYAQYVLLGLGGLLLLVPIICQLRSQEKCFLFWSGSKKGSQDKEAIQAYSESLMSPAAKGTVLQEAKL
SR-BI DiI-HDL act: activators of SR-BI mediated DiI-HDL uptake, primary screen, ldlA[mSR-BI] CHO cells, DiI fluorescence. 3 h; 100 = double the neutral-control signal. activation, % at 12.5 µM. 320,000 compounds, 0.096% hits;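 active = mean replicate activation of at least 60% and every replicate at or above 60%; inconclusive = mean or all-replicate condition met, but not both; inactive = mean below 60% and not all replicates reaching 60%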;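 note: 0% = median plate neutral-control signal and 100% = twice that signal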
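system = CHO ldlA[mSR-BI] cells, LDL receptor-null, SR-BI overexpressing | medium = Ham's F12 with 0.5% BSA, HEPES 25 mM, pH 7.4 | probe or stimulus = DiI-HDL 10 µg/mL | compound dosing = single-point compound dose | incubation = compound exposure 3 h, 37 °C | technique = DiI fluorescence, bottom read | read-out = cell-associated DiI fluorescence as measure of HDL uptake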
CAL PDZ FP-2: CAL PDZ peptide-binding inhibitors, primary screen, biochemical, fluorescence polarization, Cer-tagged CAL PDZ, HTS. inhibition, % at 20 µM. purified CAL PDZ, TMR-peptide fluorescence polarization, 1 h. 330,000 compounds, 0.02% hits;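 active = highest replicate inhibition of at least 40%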;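 note: plate controls were DMSO neutral control wells for no effect and unlabeled competitor peptide control wells for full effect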
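Material: tagged CAL PDZ protein CerCALP, purified; buffer or medium: sodium phosphate/NaCl buffer pH 7.4 with TCEP, IgG, Thesit; also added: fluorescent TMR peptide probe; schedule: 1 h incubation at room temperature before polarization reading; technique: fluorescence polarization from S- and P-plane intensities, G-factor corrected; control set: unlabelled peptide and DMSO controls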
Starred values were filed as active, the others as inactive; [ ] = dose if it differs, or a comment. Shown are actives, neighbours in structure and some others; about 2.1% of the full set was active somewhere.

Cc1noc(C)c1S(=O)(=O)Nc1ccc2c(c1)CC(=O)N([C@H](C)CO)C[C@@H](C)[C@H](CN(C)Cc1ccc(Cl)c(Cl)c1)O2 was read as miR-122 sensor -1[16.7 µM] and ARNT TACC3 PPI -8.
`COc1cc(F)ccc1S(=O)(=O)N1CCN(C23CC4CC(CC(C4)C2)C3)CC1` gave CAL PDZ FP-1 5, miR-122 sensor -2, SR-BI HDL uptake 7, SR-BI DiI-HDL act -7 and CAL PDZ FP-2 -3.
Screening CC(=O)c1ccc(NS(=O)(=O)c2ccc3c(c2)N(C)CCO3)cc1 returned CAL PDZ FP-1 -2, miR-122 sensor 134*, ARNT TACC3 PPI 8, SR-BI HDL uptake 3, SR-BI DiI-HDL act -3 and CAL PDZ FP-2 -1.
CCSc1nnc(NC(=O)Cc2ccc(OC)c(S(=O)(=O)N3CCOCC3)c2)s1 was read as CAL PDZ FP-1 39*, miR-122 sensor 5, ARNT TACC3 PPI -4, SR-BI HDL uptake 6, SR-BI DiI-HDL act -6 and CAL PDZ FP-2 -1.
Cc1noc(C)c1NC(=O)Nc1ccc2c(c1)CC(=O)N([C@@H](C)CO)C[C@H](C)[C@@H](CN(C)Cc1ccccc1)O2 was read as miR-122 sensor -4[16.7 µM] and ARNT TACC3 PPI -17.
`CCCN(C)C[C@H]1Oc2cc(C3=CCCC3)ccc2S(=O)(=O)N([C@H](C)CO)C[C@@H]1C` gave miR-122 sensor 16[16.7 µM].
For O=C(N/N=C/c1cc(Br)ccc1O)c1ccncc1 the results were CAL PDZ FP-1 113*, miR-122 sensor 2, ARNT TACC3 PPI 61*, SR-BI HDL uptake 120* and SR-BI DiI-HDL act -120.
CN1c2ccc(-c3ccc(F)cc3)cc2[C@@H]2[C@@H](CCN2C(=O)c2ccncc2)[C@@H]1CO was read as miR-122 sensor -1[16.7 µM] and ARNT TACC3 PPI -4.
C[C@@H]1CN([C@@H](C)CO)S(=O)(=O)c2ccc(-c3cccc(C#N)c3)cc2O[C@H]1CN(C)C(=O)Nc1cc(F)ccc1F was read as miR-122 sensor -21[16.7 µM] and ARNT TACC3 PPI -7.
Screening O=C(OCC(=O)N1CCc2ccccc2C1)c1cccnc1Cl returned CAL PDZ FP-1 71*, miR-122 sensor -4, ARNT TACC3 PPI -1, SR-BI HDL uptake -8, SR-BI DiI-HDL act 8 and CAL PDZ FP-2 21.
`CCc1ccc(CNCCNCC(C)O)cc1` (stereo not drawn) gave miR-122 sensor 12, ARNT TACC3 PPI 10, SR-BI HDL uptake -2, SR-BI DiI-HDL act 2 and CAL PDZ FP-2 -2.
For CCOC(=O)c1cc(S(=O)(=O)Nc2cccc(OC)c2)cn1C the results were CAL PDZ FP-1 8, miR-122 sensor 132*, ARNT TACC3 PPI 1, SR-BI HDL uptake 11, SR-BI DiI-HDL act -11 and CAL PDZ FP-2 -1.
For Cc1cc(C(=O)COC(=O)c2ccc(O)cc2)c(C)n1CCc1ccc(F)cc1 the results were CAL PDZ FP-1 5, miR-122 sensor 6, ARNT TACC3 PPI -2, SR-BI HDL uptake 74*, SR-BI DiI-HDL act -74 and CAL PDZ FP-2 -1.
Screening CCCN(C)C[C@@H]1OCCCC[C@H](C)Oc2ccc(NC(=O)Nc3ccc(C(F)(F)F)cc3)cc2C(=O)N([C@@H](C)CO)C[C@@H]1C returned miR-122 sensor 11[16.7 µM] and ARNT TACC3 PPI 4.
Screening Cc1ccc(NC(=O)c2ccc3ccccc3n2)cc1S(=O)(=O)N1CCOCC1 returned CAL PDZ FP-1 -3, miR-122 sensor -10, ARNT TACC3 PPI 6, SR-BI HDL uptake 95*, SR-BI DiI-HDL act -95 and CAL PDZ FP-2 -3.
COc1ccc(CCN(C)C(=O)C2CCN(Cc3ccccc3)CC2)cc1OC was read as CAL PDZ FP-1 -1, ARNT TACC3 PPI -1, SR-BI HDL uptake -2, SR-BI DiI-HDL act 2 and CAL PDZ FP-2 -4.
Screening CO[C@H]1CN(C)C(=O)c2ccc(NC(=O)C3CC3)cc2OC[C@@H](C)N(Cc2cncnc2)C[C@H]1C returned miR-122 sensor 2[16.7 µM].
For CCn1nc(C)c(/C=N/NC(=O)c2ccc3c(c2)c(C)c(C)n3Cc2ccccc2)c1C the results were CAL PDZ FP-1 3, miR-122 sensor -6, ARNT TACC3 PPI -18, SR-BI HDL uptake 79*, SR-BI DiI-HDL act -79 and CAL PDZ FP-2 -3.
`COc1cccc(CNCc2ccc(OC)c3ccccc23)c1OC` gave CAL PDZ FP-1 -4, miR-122 sensor -3, ARNT TACC3 PPI 9, SR-BI HDL uptake 47, SR-BI DiI-HDL act -47 and CAL PDZ FP-2 -3.
`C=CCN1C(=O)C(C)S/C1=N\S(=O)(=O)c1ccc(Cl)cc1` (stereo not drawn) gave CAL PDZ FP-1 0, miR-122 sensor -1, ARNT TACC3 PPI 23, SR-BI HDL uptake -28, SR-BI DiI-HDL act 28 and CAL PDZ FP-2 0.
Screening COc1cc(-c2noc(C)c2/C=C/c2ccc(OC(C)=O)cc2)cc(OC)c1OC returned CAL PDZ FP-1 -5, miR-122 sensor 29, ARNT TACC3 PPI -2, SR-BI HDL uptake 75*, SR-BI DiI-HDL act -75 and CAL PDZ FP-2 -1.
`CCC1(c2ccc(F)cc2)NC(=O)N(CC(=O)Nc2ccc(-c3nc4ccc(C)cc4s3)cc2)C1=O` (stereo not drawn) gave miR-122 sensor 271*, ARNT TACC3 PPI -2, SR-BI HDL uptake 18, SR-BI DiI-HDL act -18 and CAL PDZ FP-2 -1.
Screening N=c1sccn1CC(=O)Nc1cccc(Oc2ccccc2)c1 returned CAL PDZ FP-1 38*, miR-122 sensor -7, ARNT TACC3 PPI 11, SR-BI HDL uptake -23 and SR-BI DiI-HDL act 23.
CCC/C(O)=C1\C(=O)CC(C)(C)CC1=Nc1ccc(OC)cc1OC was read as CAL PDZ FP-1 60*, miR-122 sensor 41, ARNT TACC3 PPI 1, SR-BI HDL uptake 39, SR-BI DiI-HDL act -39 and CAL PDZ FP-2 0.
For Cc1cccc(NC(=O)CCS(=O)(=O)c2ccccc2)c1 the results were CAL PDZ FP-1 62*, ARNT TACC3 PPI -9, SR-BI HDL uptake -31, SR-BI DiI-HDL act 31 and CAL PDZ FP-2 -3.
`C[C@@H]1CCCCO[C@@H](CN(C)S(=O)(=O)c2ccc(F)cc2)[C@@H](C)CN([C@H](C)CO)C(=O)c2cc(NC(=O)Nc3ccc(C(F)(F)F)cc3)ccc2O1` gave miR-122 sensor 2[16.7 µM] and ARNT TACC3 PPI -2.
For O=C(NCCCn1ccnc1)Nc1ccc(Cl)c(Cl)c1 the results were CAL PDZ FP-1 -6, miR-122 sensor 7, ARNT TACC3 PPI 65*, SR-BI HDL uptake -3, SR-BI DiI-HDL act 3 and CAL PDZ FP-2 -1.
